Calls of active or inactive are those of the source. The rule behind the calls is not given here.
Columns and labels:
[1] = target: Putative P2Y purinoceptor 10 (Mus musculus) (UniProt Q8BFU7); assay: Intrinsic activity at mouse P2Y10 receptor expressed in HEK293A cells after 1.5 hrs by alkaline phosphatase tagged-TGFalpha shedding assay relative to diF-C3-ph-o-O-C11; format: cell-based; details: HEK293-A
Outline: (§1)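 It is a dimensionless estimate of agonist activity. The GPR34 assay used HEK293A cells with chimeric Gαq/i1 and a 1.5 h incubation; the P2Y10 assay used HEK293A cells.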

[2] = target: Probable G-protein coupled receptor 34 (Mus musculus, UniProt Q9R1K6); assay: (§2) Agonist activity at mouse GPR34 expressed in HEK293A cells cotransfected with chimeric Galphaq/il after 1.5 hrs by alkaline phosphatase tagged-TGFalpha shedding assay; format: cell-based, HEK293-A; details: read-out: EC50
[3] = target: Probable G-protein coupled receptor 34 (Mus musculus) (UniProt Q9R1K6); assay: as §2; format: cell-based; details: HEK293-A
[4] = target: Probable G-protein coupled receptor 34 (Mus musculus) (UniProt Q9R1K6); assay: Agonist activity at mouse GPR34 expressed in HEK293A cells cotransfected with chimeric Galphaq/il assessed as increase in intracellular calcium levels at 1 uM measured after 35 secs by calcium 5 dye based fluorescence microplate reader method in presence of probenecid; format: functional, cell-based; details: HEK293-A
Outline: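 HEK293A cells were transfected with mouse GPR34 and Gαq/i1 plasmids, with empty vector plus Gαq/i1 as mock. After 24 h they were seeded in serum-free DMEM at 5 × 10^5 cells/mL for another 24 h. Cells were loaded with Calcium 5 dye for 1 h with 2.5 mM probenecid and given compound at 1 μM or 100 nM near 35 s. Fluorescence was recorded by plate reader, with SD of triplicates.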

[5] = target: Probable G-protein coupled receptor 34 (Mus musculus) (UniProt Q9R1K6); assay: Intrinsic activity at mouse GPR34 expressed in HEK293A cells cotransfected with chimeric Galphaq/il after 1.5 hrs by alkaline phosphatase tagged-TGFalpha shedding assay relative to O-(Hydroxy(((2R,3R)-2-(((3-(2-((3-phenoxybenzyl)oxy)phenyl)-propanoyl)oxy)methyl)tetrahydro-2H-pyran-3-yl)oxy)phosphoryl)-L-serine; format: cell-based; details: HEK293-A; outline: as §1
[6] = target: Putative P2Y purinoceptor 10 (Mus musculus, UniProt Q8BFU7); assay: (§3) Agonist activity at mouse P2Y10 receptor expressed in HEK293A cells after 1.5 hrs by alkaline phosphatase tagged-TGFalpha shedding assay; format: cell-based, HEK293-A
Outline: (§4)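 Transient transfection of HEK293 cells with AP-TGFα plus the mouse receptor. For GPR34, HEK293A cells also got a chimeric Gαq/i1 subunit; P2Y10 was run in HEK293A and GPR174 in HEK293FT. Cells were seeded 24 h post-transfection in 5 mM HEPES (pH 7.4) HBSS onto serial 3.2-fold compound dilutions (top final 32 μM or lower, limited by mock-cell signal). Ki16425 was present, and incubation ran 1.5 h.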

[7] = target: Putative P2Y purinoceptor 10 (Mus musculus) (UniProt Q8BFU7); assay: as §3; format: cell-based; details: HEK293-A; outline: as §4
[8] = target: Probable G-protein coupled receptor 174 (Mus musculus) (UniProt Q3U507); assay: Agonist activity at mouse GPR174 expressed in HEK293FT cells after 1.5 hrs by alkaline phosphatase tagged-TGFalpha shedding assay; format: cell-based; outline: as §4
[9] = target: Putative P2Y purinoceptor 10 (Mus musculus) (UniProt Q8BFU7); assay: Agonist activity at mouse P2Y10 receptor expressed in rat McA-RH7777 cells assessed as induction of actin stress fiber formation at 100 nM after 30 mins by Alexa fluor 594-labelled phalloidin/DAPI staining based fluorescence microscopy; format: cell-based
Outline: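 McA-RH7777 rat hepatoma cells stably expressing mouse P2Y10, or mock-infected, seeded on collagen I at 2.5 × 10^4 cells/well, grown 24 h in 10% FBS DMEM. Serum-starved 1 h in 0.01% BSA DMEM, stimulated 30 min. Fixed in 4% paraformaldehyde, Triton X-100 permeabilised, stained 1 h with Alexa 594-phalloidin (1.5 μg/mL) and DAPI (1 μg/mL). Scored by fluorescence imaging.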

HEK293-A = assay: Selectivity ratio of EC50 for mouse P2Y10 receptor expressed in HEK293A cells to EC50 for mouse GPR34 expressed in HEK293A cells; format: cell-based

Chain of Putative P2Y purinoceptor 10 (Q8BFU7 whole entry): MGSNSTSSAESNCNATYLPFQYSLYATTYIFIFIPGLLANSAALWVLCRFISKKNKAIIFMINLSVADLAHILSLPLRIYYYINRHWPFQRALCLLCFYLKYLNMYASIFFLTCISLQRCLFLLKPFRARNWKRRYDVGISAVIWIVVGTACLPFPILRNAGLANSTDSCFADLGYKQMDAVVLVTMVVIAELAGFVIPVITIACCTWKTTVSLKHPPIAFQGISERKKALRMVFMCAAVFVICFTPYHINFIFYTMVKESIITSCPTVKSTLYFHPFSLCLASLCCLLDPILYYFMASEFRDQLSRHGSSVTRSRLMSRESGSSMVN
Chain of Putative P2Y purinoceptor 10 (Mus musculus) (Q8BFU7 whole entry): as above
Chain of Probable G-protein coupled receptor 34 (Mus musculus) (Q9R1K6 whole entry): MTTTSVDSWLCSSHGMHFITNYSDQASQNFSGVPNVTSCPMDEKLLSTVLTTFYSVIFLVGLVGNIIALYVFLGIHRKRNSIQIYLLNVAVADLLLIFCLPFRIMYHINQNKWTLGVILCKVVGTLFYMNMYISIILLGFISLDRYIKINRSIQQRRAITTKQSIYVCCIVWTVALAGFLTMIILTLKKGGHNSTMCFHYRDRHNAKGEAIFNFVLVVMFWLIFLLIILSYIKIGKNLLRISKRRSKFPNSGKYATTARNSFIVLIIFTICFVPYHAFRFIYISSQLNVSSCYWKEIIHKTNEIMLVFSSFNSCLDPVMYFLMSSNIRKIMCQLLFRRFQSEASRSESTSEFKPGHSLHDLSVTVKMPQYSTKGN
Chain of Probable G-protein coupled receptor 34 (Q9R1K6 whole entry): as above
Chain of Probable G-protein coupled receptor 174 (Mus musculus) (Q3U507 whole entry): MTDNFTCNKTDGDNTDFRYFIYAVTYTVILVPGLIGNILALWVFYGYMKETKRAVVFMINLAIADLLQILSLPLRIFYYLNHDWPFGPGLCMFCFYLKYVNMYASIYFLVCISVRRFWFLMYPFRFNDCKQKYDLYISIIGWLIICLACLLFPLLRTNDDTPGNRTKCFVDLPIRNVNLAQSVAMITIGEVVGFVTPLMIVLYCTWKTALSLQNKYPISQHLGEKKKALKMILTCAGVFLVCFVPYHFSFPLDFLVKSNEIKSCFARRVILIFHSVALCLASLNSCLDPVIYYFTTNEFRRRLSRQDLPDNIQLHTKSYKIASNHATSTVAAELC

| Compound | Intrinsic activity [1] | EC50 [2] [µM] | Emax [3] [%] | Activity [4] | Intrinsic activity [5] | EC50 ([6]; read-out: EC50) [µM] | Emax [7] | Activity [8] | Activity [9] | Ratio EC50 (HEK293-A) | EC50 ([6]; hek293-a) |
| --- | --- | --- | --- | --- | --- | --- | --- | --- | --- | --- | --- |
| N[C@@H](COP(=O)(O)OC[C@H]1OCCC[C@H]1OC(=O)CCc1ccccc1OCc1cccc(Oc2ccc(Cl)cc2)c1)C(=O)O | inactive | 0.12 | 15.1 | Active | 1.2 | > 1 | inactive | – | – | – | – |
| N[C@@H](COP(=O)(O)O[C@@H]1CCCO[C@@H]1COC(=O)CCc1ccccc1OCc1cccc(Oc2ccc(Cl)cc2)c1)C(=O)O | inactive | 0.037 | 16.6 | Active | 3.8 | > 1 | inactive | – | – | – | – |
| Cc1ccc(Oc2cccc(COc3ccccc3CCC(=O)OC[C@H]3OCCC[C@H]3OP(=O)(O)OC[C@H](N)C(=O)O)c2)cc1 | inactive | 0.036 | 15.2 | Active | 3.6 | > 1 | inactive | – | – | – | – |
| N[C@@H](COP(=O)(O)OC[C@H]1OCCC[C@H]1OC(=O)CCc1ccccc1OCc1cccc(Oc2ccccc2)c1)C(=O)O | inactive | 0.19 | 17.7 | Active | 0.85 | > 1 | inactive | inactive | inactive | 100 | – |
| Cc1ccc(Oc2cccc(COc3ccccc3CCC(=O)O[C@@H]3CCCO[C@@H]3COP(=O)(O)OC[C@H](N)C(=O)O)c2)cc1 | – | 0.077 | 16 | Active | 1.9 | – | – | – | – | – | Not Active |
| N[C@@H](COP(=O)(O)O[C@@H]1CCCO[C@@H]1COC(=O)CCc1ccccc1OCc1cccc(Oc2ccccc2)c1)C(=O)O | inactive | 0.14 | 14.8 | Active | – | > 1 | inactive | inactive | inactive | 100 | – |
